Measured values reported in ChEMBL document CHEMBL1136473, “6-(2-adamantan-2-ylidene-hydroxybenzoxazole)-O-sulfamate: a potent non-steroidal irreversible inhibitor of human steroid sulfatase” (Bioorg Med Chem Lett, 2003).
pEC50, pIC50, pKi: −log10 of the molar value. Active and inactive are the calls of the source. No cut-off for these calls is given here.

Tests used:
[1] = target: T1, Steryl-sulfatase (Homo sapiens, UniProt P08842); test: Inhibitory activity against human steroid sulfatase expressing in CHO cells; type: cell-based
T1 sequence (P08842 whole entry): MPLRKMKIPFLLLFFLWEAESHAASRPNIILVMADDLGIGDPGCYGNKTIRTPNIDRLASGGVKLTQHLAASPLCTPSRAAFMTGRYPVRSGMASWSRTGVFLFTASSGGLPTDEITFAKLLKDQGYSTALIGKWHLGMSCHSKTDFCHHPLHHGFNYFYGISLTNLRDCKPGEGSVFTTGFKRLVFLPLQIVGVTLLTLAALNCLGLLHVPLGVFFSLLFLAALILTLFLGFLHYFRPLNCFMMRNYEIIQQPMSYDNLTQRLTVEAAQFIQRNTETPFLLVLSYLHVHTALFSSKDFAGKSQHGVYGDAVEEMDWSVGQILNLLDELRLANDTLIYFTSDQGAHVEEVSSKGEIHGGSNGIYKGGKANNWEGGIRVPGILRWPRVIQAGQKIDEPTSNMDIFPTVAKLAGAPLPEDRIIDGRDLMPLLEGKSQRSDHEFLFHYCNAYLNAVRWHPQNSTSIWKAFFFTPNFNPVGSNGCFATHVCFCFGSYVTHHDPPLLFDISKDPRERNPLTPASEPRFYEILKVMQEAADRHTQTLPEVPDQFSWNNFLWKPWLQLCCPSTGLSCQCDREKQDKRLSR

[2] = target: Arylsulfatase B (Homo sapiens) (UniProt P15848); test: Inhibitory activity against human aryl sulfatase B (ASB) isolated from human placenta at a concentration up to 10 uM
Chain of Arylsulfatase B (Homo sapiens) (P15848 whole entry): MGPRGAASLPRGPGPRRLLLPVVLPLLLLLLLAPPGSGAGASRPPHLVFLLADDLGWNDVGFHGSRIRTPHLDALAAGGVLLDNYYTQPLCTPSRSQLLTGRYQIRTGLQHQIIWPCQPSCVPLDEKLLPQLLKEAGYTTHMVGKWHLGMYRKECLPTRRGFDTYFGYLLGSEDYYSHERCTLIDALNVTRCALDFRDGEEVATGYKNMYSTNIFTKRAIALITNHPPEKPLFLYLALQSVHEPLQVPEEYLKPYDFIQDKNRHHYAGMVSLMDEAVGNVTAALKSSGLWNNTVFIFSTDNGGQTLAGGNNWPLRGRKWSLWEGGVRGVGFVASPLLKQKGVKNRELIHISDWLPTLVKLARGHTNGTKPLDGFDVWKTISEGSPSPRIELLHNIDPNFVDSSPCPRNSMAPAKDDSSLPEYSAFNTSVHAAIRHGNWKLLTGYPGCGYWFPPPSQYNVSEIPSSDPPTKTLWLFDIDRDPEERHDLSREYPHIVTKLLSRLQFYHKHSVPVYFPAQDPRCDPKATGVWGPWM
Summary of the method: (§1)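 Arylsulfatases A and B purified from human placenta and assayed with inhibitor present at up to 10 μM. Time dependence of inhibition examined.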

[3] = target: T1, Steryl-sulfatase; test: Inhibitory activity against human steroid sulfatase in fibroblasts
[4] = target: T2, Estrogen receptor (Homo sapiens, UniProt P03372); test: Affinity for human estrogen receptor alpha
T2 sequence (P03372 whole entry): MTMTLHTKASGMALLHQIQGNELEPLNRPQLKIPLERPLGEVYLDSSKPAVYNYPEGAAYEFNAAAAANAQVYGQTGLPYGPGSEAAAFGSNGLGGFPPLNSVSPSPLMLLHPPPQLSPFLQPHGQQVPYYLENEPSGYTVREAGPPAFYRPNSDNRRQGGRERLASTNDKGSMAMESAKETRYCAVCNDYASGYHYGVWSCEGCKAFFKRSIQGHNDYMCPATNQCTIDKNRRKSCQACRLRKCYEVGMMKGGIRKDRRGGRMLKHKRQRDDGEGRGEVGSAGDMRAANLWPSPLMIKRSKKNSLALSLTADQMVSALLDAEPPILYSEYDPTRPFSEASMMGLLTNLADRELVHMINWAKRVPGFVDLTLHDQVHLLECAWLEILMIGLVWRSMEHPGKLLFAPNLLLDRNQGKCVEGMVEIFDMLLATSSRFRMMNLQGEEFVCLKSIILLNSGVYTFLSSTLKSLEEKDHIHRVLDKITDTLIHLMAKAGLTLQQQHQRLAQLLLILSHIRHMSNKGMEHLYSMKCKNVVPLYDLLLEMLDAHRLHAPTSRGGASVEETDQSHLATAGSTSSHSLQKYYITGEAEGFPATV

[5] = target: T3, Steryl-sulfatase (Homo sapiens) (UniProt P08842); test: Rate constant of inactivation against human steroid sulfatase
T3 sequence (whole entry): T1 sequence (P08842 whole entry)
Summary of the method: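 Purified human steroid sulfatase incubated with a range of inhibitor concentrations. Residual enzyme activity measured over time to follow inactivation kinetics, giving Ki and kinact.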

[6] = target: T1, Steryl-sulfatase; test: Inhibitory activity against STS in human MCF-7 breast cancer cells; type: cell-based; settings: mcf7
Summary of the method: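 Intact MCF-7 breast cancer cells; STS-dependent cleavage of estrone sulfate substrate measured to derive IC50.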

[7] = target: Estrogen receptor beta (Homo sapiens, UniProt Q92731); test: Affinity for human estrogen receptor beta
Chain of Estrogen receptor beta (Q92731 whole entry): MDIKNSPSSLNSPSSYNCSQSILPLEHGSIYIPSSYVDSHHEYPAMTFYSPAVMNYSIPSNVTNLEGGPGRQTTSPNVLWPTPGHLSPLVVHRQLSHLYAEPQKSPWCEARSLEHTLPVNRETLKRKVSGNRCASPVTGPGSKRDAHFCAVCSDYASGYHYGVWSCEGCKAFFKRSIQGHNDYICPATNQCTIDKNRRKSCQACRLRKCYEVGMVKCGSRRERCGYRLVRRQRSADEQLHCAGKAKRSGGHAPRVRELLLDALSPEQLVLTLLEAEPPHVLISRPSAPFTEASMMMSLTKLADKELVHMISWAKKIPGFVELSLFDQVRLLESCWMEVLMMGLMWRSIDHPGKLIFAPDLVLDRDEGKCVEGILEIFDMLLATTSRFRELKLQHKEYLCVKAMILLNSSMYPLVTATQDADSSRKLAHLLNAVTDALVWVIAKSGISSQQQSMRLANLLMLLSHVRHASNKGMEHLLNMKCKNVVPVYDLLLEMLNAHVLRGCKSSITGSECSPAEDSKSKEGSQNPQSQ

[8] = target: T1, Steryl-sulfatase; test: Inhibitory constant against purified human steroid sulfatase
[9] = target: T1, Steryl-sulfatase; test: Inhibition of human STS in keratinocytes; type: cell-based
[10] = target: T4, Arylsulfatase A (Homo sapiens) (UniProt P15289); test: Inhibitory activity against human Arylsulfatase A (ASA) isolated from human placenta; IA=Inactive; summary of the method: as §1
T4 sequence (whole entry): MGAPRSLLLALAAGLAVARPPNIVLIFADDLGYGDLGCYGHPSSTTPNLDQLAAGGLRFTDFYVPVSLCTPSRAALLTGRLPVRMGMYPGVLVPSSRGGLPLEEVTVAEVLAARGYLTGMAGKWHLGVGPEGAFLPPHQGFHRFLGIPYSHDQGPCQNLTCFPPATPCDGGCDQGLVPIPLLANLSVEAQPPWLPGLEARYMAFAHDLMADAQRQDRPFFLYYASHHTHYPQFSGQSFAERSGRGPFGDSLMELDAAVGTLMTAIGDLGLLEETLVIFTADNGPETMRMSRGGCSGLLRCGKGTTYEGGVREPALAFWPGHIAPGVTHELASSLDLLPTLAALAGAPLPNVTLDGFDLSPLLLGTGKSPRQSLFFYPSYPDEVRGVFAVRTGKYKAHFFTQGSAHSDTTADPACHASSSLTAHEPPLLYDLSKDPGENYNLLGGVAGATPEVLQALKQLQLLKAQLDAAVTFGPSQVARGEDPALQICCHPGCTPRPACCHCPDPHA

pIC50 [1]	inhibition [2]	pIC50 [3]	pIC50 [6]	pIC50 [9]	Activity [10]	SMILES	pEC50 [4]	K inact [5]	pEC50 [7]	pKi [8]
7.50	25%	9.12	8.64	9.11	inactive	NS(=O)(=O)Oc1ccc2nc(C=C3C4CC5CC(C4)CC3C5)oc2c1	< 4.00	0.097 U s-1	< 4.00	5.22
–	–	–	–	–	–	C[C@]12CC[C@@H]3c4ccc(OS(N)(=O)=O)cc4CCC3[C@@H]1CCC2=O (single isomer, unassigned) [EMATE]	5.59	0.009 U s-1	5.43	6.33
